Experimental data as given in ChEMBL document CHEMBL3608306, “Design, synthesis and evaluation of new GEQ derivatives as inhibitors of InhA enzyme and Mycobacterium tuberculosis growth” (Eur J Med Chem, 2015).
In brackets after ≈: the same amount, converted by molar mass.

Columns and labels:
[1] = tested on: Mycobacterium tuberculosis; experiment: Antimycobacterial activity against Mycobacterium tuberculosis H37Rv after 21 days by microbroth dilution method; assay type: functional
[2] = tested on: Mycobacterium tuberculosis; experiment: Inhibition of Mycobacterium tuberculosis His6-tagged InhA expressed in Escherichia coli BL21 using 2-trans-dodecenoyl-CoA as substrate assessed as conversion of NADH to NAD+ at 50 uM relative to control
How it was run: (§1)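 Triplicate NADH-dependent reduction of the substrate analogue 2-trans-dodecenoyl-CoA by InhA, with NADH oxidation to NAD+ followed as the fall in absorbance at 340 nm. Percent inhibition was screened at 50 µM, or at 10 µM where solubility limited. IC50 came from 4-parameter curve fits of at least six concentrations.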

[3] = tested on: Mycobacterium tuberculosis; experiment: Inhibition of Mycobacterium tuberculosis His6-tagged InhA expressed in Escherichia coli BL21 using 2-trans-dodecenoyl-CoA as substrate assessed as conversion of NADH to NAD+ at 10 uM relative to control; how it was run: as §1
[4] = Inhibition of Mycobacterium tuberculosis His6-tagged InhA expressed in Escherichia coli BL21 using 2-trans-dodecenoyl-CoA as substrate assessed as conversion of NADH to NAD+; how it was run: as §1
[5] = tested on: Mycobacterium tuberculosis; experiment: Inhibition of Mycobacterium tuberculosis His6-tagged InhA expressed in Escherichia coli BL21 using 2-trans-dodecenoyl-CoA as substrate assessed as conversion of NADH to NAD+ at 5 uM relative to control
How it was run: (§2)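 Chirally separated enantiomers were tested for InhA inhibition at 5 µM or 250 nM, run in triplicate. The assay used 2-trans-dodecenoyl-CoA substrate and NADH, read as the decrease in absorbance at 340 nm from NADH oxidation to NAD+. IC50 came from 4-parameter fits of at least six points.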

[6] = tested on: Mycobacterium tuberculosis; experiment: Ratio of MIC for Mycobacterium tuberculosis H37Rv in absence of CCCP to MIC for Mycobacterium tuberculosis H37Rv in presence of CCCP; assay type: functional
[7] = tested on: Mycobacterium tuberculosis; experiment: Antimycobacterial activity against Mycobacterium tuberculosis H37Rv after 21 days by microbroth dilution method in presence of 7.5 ug/ml efflux pump inhibitor CCCP; assay type: functional; conditions: 504 h
[8] = tested on: Mycobacterium tuberculosis; experiment: Antimycobacterial activity against Mycobacterium tuberculosis H37Rv after 21 days by microbroth dilution method in presence of 3 ug/ml efflux pump inhibitor reserpine; assay type: functional; conditions: 504 h
[9] = tested on: Mycobacterium tuberculosis; experiment: Antimycobacterial activity against Mycobacterium tuberculosis H37Rv after 21 days by microbroth dilution method in presence of 40 ug/ml efflux pump inhibitor verapamil; assay type: functional; conditions: 504 h
[10] = tested on: Mycobacterium tuberculosis; experiment: Ratio of MIC for Mycobacterium tuberculosis H37Rv in absence of reserpine to MIC for Mycobacterium tuberculosis H37Rv in presence of reserpine; assay type: functional
[11] = tested on: Mycobacterium tuberculosis; experiment: Ratio of MIC for Mycobacterium tuberculosis H37Rv in absence of verapamil to MIC for Mycobacterium tuberculosis H37Rv in presence of verapamil; assay type: functional
[12] = tested on: Mycobacterium tuberculosis; experiment: Antimycobacterial activity against Mycobacterium tuberculosis by Alamar blue assay; assay type: functional
[13] = tested on: Mycobacterium tuberculosis; experiment: Antimycobacterial activity against Mycobacterium tuberculosis by CFU counting method; assay type: functional
[14] = tested on: Mycobacterium tuberculosis; experiment: Inhibition of Mycobacterium tuberculosis His6-tagged InhA expressed in Escherichia coli BL21 using 2-trans-dodecenoyl-CoA as substrate assessed as conversion of NADH to NAD+ at 250 nM relative to control; how it was run: as §2
[15] = Mycobacterium tuberculosis, H37Rv, 504 h, read-out: MIC

CCCCCCOc1ccc2c(c1)-c1ccccc1C2N1CCN(C(=O)c2ccccc2)CC1 (single isomer, unassigned) [listing 1 of 2 here] showed an MIC [1] greater than 22 µM.

For CCCOc1ccc2c(c1)-c1ccccc1C2N1CCN(C(=O)c2ccccc2)CC1 (racemic), the inhibition [2] was 91%, the inhibition [3] was 84% and the MIC [1, 15] was 24.2 µM (≈ 9.98 µg/mL). It also gave an IC50 [4] of 1010 nM.

Work on CCCCNC(=O)N1CCN(C2c3ccccc3-c3ccccc32)CC1 yielded an inhibition [2] of 68%, an inhibition [3] of 42% and an MIC [1, 15] of 14.3 µM (≈ 5 µg/mL).

In the case of S=C(Nc1ccccc1)N1CCN(C2c3ccccc3-c3ccccc32)CC1, the inhibition [2] is reported as 57%, the inhibition [3] is reported as 32% and the MIC [1, 15] is reported as greater than 25.9 µM.

In the case of [O-][S+](c1ccccc1)N1CCN(C2c3ccccc3-c3ccccc32)CC1 (racemic), the inhibition [2] is reported as 14% and the MIC [1, 15] is reported as greater than 26.7 µM.

COc1ccc2c(c1)-c1ccccc1C2N1CCN(C(=O)c2ccccc2)CC1 (single isomer, unassigned; enantiomer 1) [listing 1 of 2 here] showed an inhibition [5] of 11%.

CCCCCCCCC(=O)N1CCN(C2c3ccccc3-c3ccccc32)CC1 showed an inhibition [2] of 47%, an inhibition [3] of 22% and an MIC [1, 15] of 12.8 µM (≈ 5 µg/mL).

COc1ccc2c(c1)-c1ccccc1C2N1CCN(C(=O)c2ccccc2)CC1 (stereo in doubt; 31b) [listing 1 of 2 here] gave an inhibition [5] of 68%.

Work on O=C(c1ccccc1)N1CCN(C2c3ccccc3-c3ccccc32)CC1 yielded an inhibition [2] of 94%, an inhibition [3] of 94% and a Ratio [6] greater than 5. For the same compound, the MIC [7] was less than 3.5 µM, the MIC [8] was 56.5 µM and the MIC [9] was 56.5 µM. It also gave an MIC [1, 15] of 14.1 µM (≈ 5 µg/mL) and an IC50 [4] of 490 nM.

With O=C(c1ccccc1)N1CCN(C2c3ccccc3-c3cc(OCc4ccccc4)ccc32)CC1 (racemic) the inhibition [2] was 63%, the inhibition [3] was 57% and the MIC [1, 15] was greater than 21.7 µM. The IC50 [4] was 1000 nM.

Compound CCCCCCOc1ccc2c(c1)-c1ccccc1C2C1CCN(C(=O)c2ccccc2)CC1 (racemic) has an inhibition [2] of 64%, a Ratio [10] of 4 and an inhibition [3] of 71%. For the same compound, the MIC [8] was 22.1 µM, the Ratio [11] was 2 and the MIC [9] was 44.1 µM. The MIC [1, 15] was 88.2 µM (≈ 40 µg/mL) and the IC50 [4] was 1050 nM.

CCCCCCOc1ccc2c(c1)-c1ccccc1C2N1CCN(C(=O)c2ccccc2)CC1 (single isomer, unassigned; enantiomer 2) [listing 1 of 2 here] showed a Ratio [10] greater than 4, a Ratio [6] greater than 4 and an MIC [7] of less than 2.7 µM. It also gave an MIC [8] of less than 2.7 µM, an MIC [9] of 11 µM and an MIC [1] of 11 µM (≈ 5 µg/mL). For the same compound, the IC50 [4] was 102 nM.

Compound COP(=O)(c1ccccc1)N1CCN(C2c3ccccc3-c3ccccc32)CC1 (racemic) has an inhibition [2] of 17% and an MIC [1, 15] greater than 25.7 µM.

CCCCCCc1ccc2c(c1)-c1ccccc1C2N1CCN(C(=O)c2ccccc2)CC1 (racemic) showed an inhibition [2] of 60%, an inhibition [3] of 52% and an MIC [1, 15] of 22.8 µM (≈ 10 µg/mL). The IC50 [4] was 1000 nM.

O=C(c1ccccc1)N1CCC(C2c3ccccc3-c3ccccc32)CC1 gave an inhibition [2] of 93%, an inhibition [3] of 88% and an MIC [1, 15] of 28.3 µM (≈ 10 µg/mL). For the same compound, the IC50 [4] was 940 nM.

Compound O=C(c1ccc2[nH]ccc2c1)N1CCN(C2c3ccccc3-c3ccccc32)CC1 has an inhibition [2] of 87%, an MIC [12] greater than 125 µM and an MIC [13] greater than 125 µM. For the same compound, the inhibition [3] was 81%, the Ratio [6] was greater than 4 and the MIC [7] was less than 12.7 µM. The MIC [8] was 25.4 µM, the Ratio [11] was greater than 4 and the MIC [9] was less than 12.7 µM. For the same compound, the MIC [1, 15] was 50.1 µM (≈ 19.7 µg/mL) and the IC50 [4] was 860 nM.

Work on S=C(c1ccccc1)N1CCN(C2c3ccccc3-c3ccccc32)CC1 yielded an inhibition [2] of 31% and an MIC [1, 15] of 13.5 µM (≈ 5 µg/mL).

For NNC(=O)c1ccncc1 [ISONIAZID], the MIC [1, 15] was 0.4 µM (≈ 0.0549 µg/mL).

Compound c1ccc2c(c1)-c1ccccc1C2N1CCNCC1 has an inhibition [2] of 7% and an MIC [1, 15] greater than 39.9 µM.

Compound CCCCCCOc1ccc2c(c1)-c1ccccc1C2N1CCN(C(=O)c2ccccc2)CC1 (single isomer, unassigned) [listing 2 of 2 here] has an inhibition [14] of 0%.

In the case of CCCOc1ccc2c(c1)C(N1CCN(C(=O)c3ccccc3)CC1)c1ccccc1-2 (racemic), the inhibition [2] is reported as 88%, the inhibition [3] is reported as 83% and the MIC [1, 15] is reported as greater than 24.2 µM. It also gave an IC50 [4] of 1300 nM.

CP(=O)(c1ccccc1)N1CCN(C2c3ccccc3-c3ccccc32)CC1 (racemic) showed an inhibition [2] of 17% and an MIC [1, 15] greater than 24.7 µM.

O=C(Nc1ccc([N+](=O)[O-])cc1)N1CCN(C2c3ccccc3-c3ccccc32)CC1 gave an inhibition [2] of 33% and an MIC [1, 15] of 12.1 µM (≈ 5.02 µg/mL).

Work on CCCCCCc1ccc2c(c1)C(N1CCN(C(=O)c3ccccc3)CC1)c1ccccc1-2 (racemic) yielded an inhibition [2] of 48%, an inhibition [3] of 45% and an MIC [1, 15] of 22.8 µM (≈ 10 µg/mL).

Compound CCCCCCCCc1ccc2c(c1)C(N1CCN(C(=O)c3ccccc3)CC1)c1ccccc1-2 (racemic) has an inhibition [2] of 54%, an inhibition [3] of 27% and an MIC [1, 15] greater than 21.4 µM.

O=C1CN(C2c3ccccc3-c3ccccc32)CCN1C(=O)c1ccccc1 showed an inhibition [2] of 26% and an MIC [1, 15] greater than 27.1 µM.

For CCCCCCCCNC(=O)N1CCN(C2c3ccccc3-c3ccccc32)CC1, the inhibition [2] was 34% and the MIC [1, 15] was greater than 24.7 µM.

With COc1ccc2c(c1)-c1ccccc1C2N1CCN(C(=O)c2ccccc2)CC1 (racemic) [listing 1 of 2 here] the MIC [1, 15] was 26 µM (≈ 10 µg/mL) and the IC50 [4] was 2690 nM.

In the case of O=S(=O)(c1ccccc1)N1CCN(C2c3ccccc3-c3ccccc32)CC1, the inhibition [2] is reported as 12% and the MIC [1, 15] is reported as greater than 25.6 µM.

Work on CCCCCCOc1ccc2c(c1)-c1ccccc1C2N1CCN(C(=O)c2ccccc2)CC1 (racemic) [listing 1 of 2 here] yielded an MIC [1, 15] of 22 µM (≈ 10 µg/mL) and an IC50 [4] of 200 nM.

For COc1ccc2c(c1)-c1ccccc1C2N1CCN(C(=O)c2ccccc2)CC1 (racemic) [listing 2 of 2 here], the inhibition [2] was 92%, the inhibition [3] was 74% and the inhibition [5] was 60%.

For COc1ccc2c(c1)-c1ccccc1C2N1CCN(C(=O)c2ccccc2)CC1 (stereo in doubt; 31b) [listing 2 of 2 here], the IC50 [4] was 2070 nM.

In the case of O=C(Nc1ccccc1)N1CCN(C2c3ccccc3-c3ccccc32)CC1, the inhibition [2] is reported as 84%, the inhibition [3] is reported as 79% and the MIC [1, 15] is reported as greater than 27.1 µM. It also gave an IC50 [4] of 1180 nM.

COc1ccc2c(c1)-c1ccccc1C2N1CCN(C(=O)c2ccccc2)CC1 (single isomer, unassigned; enantiomer 1) [listing 2 of 2 here] showed an MIC [1] greater than 26 µM.

CCCCCCOc1ccc2c(c1)-c1ccccc1C2N1CCN(C(=O)c2ccccc2)CC1 (single isomer, unassigned; enantiomer 2) [listing 2 of 2 here] showed an inhibition [14] of 71%.

CCCCCCOc1ccc2c(c1)-c1ccccc1C2N1CCN(C(=O)c2ccccc2)CC1 (racemic) [listing 2 of 2 here] gave an inhibition [14] of 53%, an inhibition [2] of 79% and an inhibition [3] of 70%.

Work on CCCCC(=O)N1CCN(C2c3ccccc3-c3ccccc32)CC1 yielded an inhibition [2] of 75%, an inhibition [3] of 45% and an MIC [1, 15] of 29.9 µM (≈ 10 µg/mL).
